Source: ChEMBL document CHEMBL1139307, “1-Naphthyl and 4-indolyl arylalkylamines as selective monoamine reuptake inhibitors” (Bioorg Med Chem Lett, 2009)
pIC50, pKi: −log10 of the molar value.

Legend:
[1] = target: Sodium-dependent serotonin transporter (Rattus norvegicus, UniProt P31652); test: Displacement of [3H]citalopram from SERT in Sprague-dawley rat frontal cortex by liquid scintillation spectrophotometry; assay type: tissue-based
[2] = target: Sodium-dependent dopamine transporter (Rattus norvegicus, UniProt P23977); test: Displacement of [125I]RTI55 from DAT in Sprague-dawley rat striatum by liquid scintillation spectrophotometry
In short: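 Membranes from tissue homogenized in 10 vol of 0.32 M sucrose/10 mM sodium phosphate buffer, pH 7.4, and spun three times at 48,000g for 10 min. Cold-Tris filtration used BSA-presoaked GF/B filters, with WF-23 defining non-specific binding.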

Transporter = Transporter (Rattus norvegicus, UniProt Q63380); test: Displacement of [3H]nisoxetine from Sprague-dawley rat NET by liquid scintillation spectrophotometry
Transporter, sequence (Q63380 whole entry): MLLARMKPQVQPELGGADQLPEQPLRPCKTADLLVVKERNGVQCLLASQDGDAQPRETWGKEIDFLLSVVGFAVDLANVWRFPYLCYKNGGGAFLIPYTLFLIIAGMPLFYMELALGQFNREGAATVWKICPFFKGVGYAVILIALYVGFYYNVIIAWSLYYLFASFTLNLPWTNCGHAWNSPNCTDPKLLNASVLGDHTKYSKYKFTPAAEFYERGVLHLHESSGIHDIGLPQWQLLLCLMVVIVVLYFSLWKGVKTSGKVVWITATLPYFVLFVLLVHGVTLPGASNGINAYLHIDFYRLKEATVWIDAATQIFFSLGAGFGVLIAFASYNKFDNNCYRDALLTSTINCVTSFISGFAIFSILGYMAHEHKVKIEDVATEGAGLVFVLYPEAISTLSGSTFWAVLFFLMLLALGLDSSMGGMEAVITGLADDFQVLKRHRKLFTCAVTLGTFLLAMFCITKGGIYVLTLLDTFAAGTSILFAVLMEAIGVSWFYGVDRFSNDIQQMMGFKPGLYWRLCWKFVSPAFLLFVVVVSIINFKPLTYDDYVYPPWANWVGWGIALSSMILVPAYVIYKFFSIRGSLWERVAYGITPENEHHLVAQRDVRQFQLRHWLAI

Sodium-dependent dopamine transporter, sequence (P23977 whole entry): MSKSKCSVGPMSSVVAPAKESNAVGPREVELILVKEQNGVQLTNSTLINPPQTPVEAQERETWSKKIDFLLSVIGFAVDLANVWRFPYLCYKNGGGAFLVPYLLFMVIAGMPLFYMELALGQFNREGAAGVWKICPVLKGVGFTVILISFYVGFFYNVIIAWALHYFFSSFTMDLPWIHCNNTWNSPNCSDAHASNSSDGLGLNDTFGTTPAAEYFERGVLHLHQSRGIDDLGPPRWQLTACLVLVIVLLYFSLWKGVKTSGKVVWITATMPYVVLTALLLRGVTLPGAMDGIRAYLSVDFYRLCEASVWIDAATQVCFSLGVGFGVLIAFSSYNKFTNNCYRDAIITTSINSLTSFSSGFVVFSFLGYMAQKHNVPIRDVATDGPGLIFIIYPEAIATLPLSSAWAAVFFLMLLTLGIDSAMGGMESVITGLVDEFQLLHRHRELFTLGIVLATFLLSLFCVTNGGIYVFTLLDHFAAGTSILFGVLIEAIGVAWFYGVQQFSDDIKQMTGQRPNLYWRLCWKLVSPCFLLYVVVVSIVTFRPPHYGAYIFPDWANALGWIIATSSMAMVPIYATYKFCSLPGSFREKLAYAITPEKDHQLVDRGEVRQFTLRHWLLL
Sodium-dependent serotonin transporter, sequence (P31652 whole entry): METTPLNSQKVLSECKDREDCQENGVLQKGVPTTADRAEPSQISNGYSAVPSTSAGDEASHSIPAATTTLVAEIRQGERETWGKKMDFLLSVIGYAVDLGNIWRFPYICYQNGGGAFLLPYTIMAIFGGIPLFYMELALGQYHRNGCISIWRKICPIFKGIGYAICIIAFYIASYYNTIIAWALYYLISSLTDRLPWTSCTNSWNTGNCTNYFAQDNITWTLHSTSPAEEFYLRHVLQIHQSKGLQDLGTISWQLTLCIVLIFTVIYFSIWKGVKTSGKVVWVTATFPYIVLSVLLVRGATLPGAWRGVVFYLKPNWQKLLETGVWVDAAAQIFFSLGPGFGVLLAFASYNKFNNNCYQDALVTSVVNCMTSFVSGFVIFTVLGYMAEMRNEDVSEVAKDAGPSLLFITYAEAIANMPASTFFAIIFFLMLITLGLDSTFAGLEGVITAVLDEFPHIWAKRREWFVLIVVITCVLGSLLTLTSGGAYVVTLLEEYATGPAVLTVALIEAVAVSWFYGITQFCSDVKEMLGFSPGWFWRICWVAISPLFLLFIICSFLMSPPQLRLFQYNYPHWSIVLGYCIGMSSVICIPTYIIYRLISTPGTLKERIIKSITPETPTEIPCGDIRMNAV

Molecule `CNCCC[C@H](c1ccc(Cl)c(Cl)c1)c1cccc2[nH]ccc12` has a pKi [1] of 9.09, a pIC50 [2] of 8.42 and a pKi (Transporter) of 5.32.

For `CNCCC[C@@H](c1ccc(Cl)c(Cl)c1)c1cccc2[nH]ccc12`, the pKi [1] was 8.57, the pIC50 [2] was 7.84 and the pKi (Transporter) was 6.44.

`CNCCC[C@@H](c1cccs1)c1cccc2ccccc12` gave a pKi [1] of 8.02, a pIC50 [2] of 6.39 and a pKi (Transporter) of 6.96.

For `CNCC[C@H](c1ccc(Cl)c(Cl)c1)c1cccc2[nH]ccc12`, the pKi [1] was 8.77, the pIC50 [2] was 8.14 and the pKi (Transporter) was 7.02.

Work on `CNCC[C@H](c1cccs1)c1cccc2ccccc12` yielded a pKi [1] of 7.52, a pIC50 [2] of 6.51 and a pKi (Transporter) of 7.28.

For `CNCC[C@H](c1ccc(Cl)c(Cl)c1)c1cccc2ccccc12`, the pKi [1] was 8.28, the pIC50 [2] was 8.01 and the pKi (Transporter) was 5.79.

In the case of `CNCC[C@@H](c1cccs1)c1cccc2ccccc12`, the pKi [1] was 7.92, the pIC50 [2] was 6.64 and the pKi (Transporter) was 6.86.

Molecule `CNCCC[C@@H](c1cccs1)c1cccc2[nH]ccc12` has a pKi [1] of 6.57, a pIC50 [2] of 6.02 and a pKi (Transporter) of 7.10.

`CNCCC[C@H](c1cccs1)c1cccc2ccccc12` gave a pKi [1] of 7.40, a pIC50 [2] of 6.33 and a pKi (Transporter) of 8.10.

Molecule `CNCC[C@H](c1cccs1)c1cccc2[nH]ccc12` has a pKi [1] of 7.50 and a pKi (Transporter) of 7.86.

For `CNCCC[C@@H](c1ccc(Cl)c(Cl)c1)c1cccc2ccccc12`, the pKi [1] was 7.30, the pIC50 [2] was 6.68 and the pKi (Transporter) was < 5.00.

In the case of `CNCC[C@@H](c1ccc(Cl)c(Cl)c1)c1cccc2[nH]ccc12`, the pKi [1] was 8.44, the pIC50 [2] was 7.83 and the pKi (Transporter) was 7.45.

Work on `CNCCC[C@H](c1cccs1)c1cccc2[nH]ccc12` yielded a pKi [1] of 7.14, a pIC50 [2] of 6.50 and a pKi (Transporter) of 8.05.

With `CNCCC[C@H](c1ccc(Cl)c(Cl)c1)c1cccc2ccccc12` the pKi [1] was 8.39, the pIC50 [2] was 7.21 and the pKi (Transporter) was 5.61.

Work on `CNCC[C@@H](c1cccs1)c1cccc2[nH]ccc12` yielded a pKi [1] of 6.78 and a pKi (Transporter) of 6.99.

`CNCC[C@@H](c1ccc(Cl)c(Cl)c1)c1cccc2ccccc12` showed a pKi [1] of 7.07, a pIC50 [2] of 7.45 and a pKi (Transporter) of 5.79.
